Assay results: paper PMC3039817 (British Journal of Cancer, 2010)

Experiments:
MGH-U3 cells = assay: Cell cycle distribution by flow cytometry; assay type: cell-based, human; settings: 500 nM, 24-h exposure
Method in brief: (§1)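 Cells grown in standard medium at 37 °C, 5% CO2, then exposed to 500 nM test compound or DMSO for 24 h. Harvested cells were fixed overnight in 70% ethanol at 4 °C and rehydrated in PBS pH 7.4. They were then pelleted, stained with propidium iodide/RNase in the dark at 37 °C for 30 min, and analysed by flow cytometry. Three independent experiments; ANOVA.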

[1] = tested on: phospho-ERK in 94-10 cells; assay: FGF2-induced and constitutive ERK phosphorylation in 94-10 cells; assay type: cell-based, human; settings: 500 nM, pretreated 1 h, FGF2 5 ng ml–1 + heparin 10 μg ml–1, 15 min
Method in brief: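 94-10 cells (FGFR1-expressing) were pretreated 1 h with or without 500 nM test compound. They were then stimulated 15 min with heparin (10 μg ml–1) with or without FGF2 (5 ng ml–1). Lysis was in RIPAE buffer (Triton X-100, EDTA, SDS, deoxycholate, glycerol, protease inhibitors in PBS), cleared at 12 700 × g, 4 °C. Protein was measured by BCA, immunoblotted for phospho-ERK, reprobed for tubulin and detected by chemiluminescence.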

SW780 cells = assay: Cell cycle distribution by flow cytometry; assay type: cell-based, human; settings: 500 nM, 24-h exposure
Method in brief: as §1

FGFR3 = FGFR3 (Homo sapiens, UniProt P22607); assay: FGFR3 phosphorylation in RT112 cells; assay type: cell-based; settings: 500 nM, 0–24 h
Sequence of FGFR3 (P22607 397-758 limits assumed): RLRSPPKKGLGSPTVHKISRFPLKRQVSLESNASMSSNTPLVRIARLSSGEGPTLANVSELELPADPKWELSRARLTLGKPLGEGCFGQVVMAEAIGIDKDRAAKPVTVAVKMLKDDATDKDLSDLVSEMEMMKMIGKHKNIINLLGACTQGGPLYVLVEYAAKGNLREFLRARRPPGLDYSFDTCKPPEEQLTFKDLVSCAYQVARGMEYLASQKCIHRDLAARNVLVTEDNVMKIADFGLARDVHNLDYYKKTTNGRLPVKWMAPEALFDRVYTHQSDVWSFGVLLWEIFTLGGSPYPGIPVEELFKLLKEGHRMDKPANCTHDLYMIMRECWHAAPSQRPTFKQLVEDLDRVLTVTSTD
Method in brief: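 RT112 cells were exposed to 500 nM test compound for 0–24 h and lysed in RIPAE buffer, cleared at 12 700 × g, 4 °C. FGFR3 was immunoprecipitated with an extracellular-domain antibody. Blots were probed with anti-phosphotyrosine (4G10), then stripped (Tris pH 7.5/urea, 55 °C, 30 min) and reprobed for FGFR3. Detection was by chemiluminescence.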

RT4 cells = assay: Cell cycle distribution by flow cytometry; assay type: cell-based, human; settings: 500 nM, 24-h exposure
Method in brief: as §1

RT112 cells = assay: Cell cycle distribution by flow cytometry; assay type: cell-based, human; settings: 500 nM, 24-h exposure
Method in brief: as §1

97-7 cells = assay: Cell cycle distribution by flow cytometry; assay type: cell-based, human; settings: 500 nM, 24-h exposure
Method in brief: as §1

[2] = Toxicity in treated xenograft-bearing animals; assay type: in vivo, Balb/c immunodeficient nude mice; settings: nude mice, 20 mg kg–1 per day i.p.
Method in brief: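 Male Balb/c nude mice aged 6–8 weeks carried flank trocar implants of ~2 mm3 MGH-U3, SW780 or RT112 tumour fragments. At mean 32 mm3, mice were randomised into groups of eight (untreated control or treated). Dosing was 20 mg kg−1 per day i.p. on days 0–3, plus days 6–9 for MGH-U3. Tumours were measured by caliper.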

| SMILES | cell cycle distribution (MGH-U3 cells) | FGF-induced and constitutive ERK phosphorylation [1] | cell cycle distribution (SW780 cells) | FGFR3 phosphorylation, time-course (FGFR3) | cell cycle distribution (RT4 cells) | cell cycle distribution (RT112 cells) | cell cycle distribution (97-7 cells) | toxicity in treated animals [2] |
| --- | --- | --- | --- | --- | --- | --- | --- | --- |
| CCN(CC)CCCCNc1ncc2cc(-c3cc(OC)cc(OC)c3)c(NC(=O)NC(C)(C)C)nc2n1 [PD173074, 1-tert-butyl-3-[6-(3,5-dimethoxy-phenyl)-2-(4-diethylamino-butylamino)-pyrido[2,3-d]pyrimidin-7-yl]-urea] | significant increase in the proportion of cells in G1 | block both FGF-induced and constitutive ERK phosphorylation | no significant change in cell cycle distribution | rapid and sustained inactivation of FGFR3 | significant increase in the proportion of cells in G1 | significant increase in the proportion of cells in G1 | significant increase in the proportion of cells in G1 | No evidence of significant toxicity |
| CN1CCN(c2ccc3nc(-c4c(N)c5c(F)cccc5[nH]c4=O)[nH]c3c2)CC1 [TKI-258] | significant increase in the proportion of cells in G1 | – | no significant change in cell cycle distribution | – | significant increase in the proportion of cells in G1 | significant increase in the proportion of cells in G1 | significant increase in the proportion of cells in G1 | – |
